Laboratory results published in ChEMBL document CHEMBL1944533, “Synthesis and evaluation of anti-tubercular and antibacterial activities of new 4-(2,6-dichlorobenzyloxy)phenyl thiazole, oxazole and imidazole derivatives. Part 2” (2012).
Converted amounts (≈) assume the structure as drawn.

Key:
Format in all cases: functional
[1] = tested on: Mycobacterium tuberculosis; assay: Antitubercular activity against Mycobacterium tuberculosis H37Rv after 16 to 24 hrs by microplate alamar blue assay
Outline: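 DMSO stocks (12.8 mM) two-fold diluted in Middlebrook 7H12 medium (7H9 with casitone, palmitic acid, BSA, catalase); final concentrations 128 down to 0.5. H37Rv inoculum 2 × 10⁵ cfu/mL added, 37 °C for 7 days, then Tween 80 plus Alamar Blue, further 16–24 h. Fluorescence ex 530/em 590 nm; MIC = lowest concentration giving ≥90% fluorescence reduction versus replicate bacteria-only controls.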

Streptococcus pneumoniae [2] = assay: Antibacterial activity against pencillin-resistant Streptococcus pneumoniae after 16 to 20 hrs by two fold agar dilution method
Outline: (§1)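 Two-fold dilutions of test compounds and reference antibiotics made in molten Mueller-Hinton agar held at 37 °C, final range […]; drug-free medium as control. Plates spot-inoculated with culture containing 10⁴ CFU/mL of each clinical isolate, incubated at 37 °C; MIC read as lowest inhibiting concentration.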

Escherichia coli = assay: Antibacterial activity against Escherichia coli clinical isolate after 16 to 20 hrs by two fold agar dilution method; outline: as §1
Streptococcus pneumoniae [3] = assay: Antibacterial activity against Streptococcus pneumoniae clinical isolate after 16 to 20 hrs by two fold agar dilution method; outline: as §1
Staphylococcus aureus = assay: Antibacterial activity against Staphylococcus aureus clinical isolate after 16 to 20 hrs by two fold agar dilution method; outline: as §1

Row | Compound | MIC [1] | MIC (Streptococcus pneumoniae [2]) | MIC (Escherichia coli) | MIC (Streptococcus pneumoniae [3]) | MIC (Staphylococcus aureus)
1 | O=C(Nc1c(C(=O)O)ncn1-c1ccc(OCc2c(Cl)cccc2Cl)cc1)c1ccc(Cl)cc1 | > 128 µM |  |  |  | 
2 | CCOC(=O)c1sc(NC(=O)c2ccc(Cl)cc2)nc1-c1ccc(OCc2c(Cl)cccc2Cl)cc1 | 1 µM (≈ 0.562 µg/mL) | > 128 µM | > 128 µM | 7.12 µM (≈ 4 µg/mL) | > 128 µM
3 | CCCC(=O)Nc1nc(-c2ccc(OCc3c(Cl)cccc3Cl)cc2)c(C(=O)O)s1 | > 128 µM | > 128 µM | > 128 µM | ≤ 0.134 µM | > 128 µM
4 | COc1c(N2C[C@@H]3CCCN[C@@H]3C2)c(F)cc2c(=O)c(C(=O)O)cn(C3CC3)c12 [MOXIFLOXACIN] | 0.5 µM (≈ 0.201 µg/mL) |  |  |  | 
5 | NNC(=O)c1ccncc1 [ISONIAZID] | 0.81 µM (≈ 0.111 µg/mL) |  |  |  | 
6 | O=C(Nc1nc(-c2ccc(OCc3c(Cl)cccc3Cl)cc2)c(C(=O)O)s1)c1ccccc1 | > 128 µM | > 128 µM | > 128 µM | ≤ 0.125 µM | > 128 µM
7 | CCOC(=O)c1sc(NC(=O)c2ccccc2)nc1-c1ccc(OCc2c(Cl)cccc2Cl)cc1 | 61.2 µM (≈ 32.3 µg/mL) | > 128 µM | > 128 µM | ≤ 0.119 µM | > 128 µM
8 | CCOC(=O)c1sc(NC(=O)c2ccc(OC)cc2)nc1-c1ccc(OCc2c(Cl)cccc2Cl)cc1 | 7.6 µM (≈ 4.24 µg/mL) | > 128 µM | > 128 µM | ≤ 0.112 µM | > 128 µM
9 | O=[N+]([O-])c1cn2c(n1)OC[C@@H](OCc1ccc(OC(F)(F)F)cc1)C2 [PRETOMANID] | 0.44 µM (≈ 0.158 µg/mL) |  |  |  | 
10 | O=C(Nc1nc(-c2ccc(OCc3c(Cl)cccc3Cl)cc2)c(C(=O)O)s1)c1ccc(Cl)cc1Cl | 45.5 µM (≈ 25.9 µg/mL) | > 128 µM | > 128 µM | > 128 µM | > 128 µM
11 | CCCC(=O)Nc1nc(-c2ccc(OCc3c(Cl)cccc3Cl)cc2)c(C(=O)OCC)s1 | 60.8 µM (≈ 30 µg/mL) | > 128 µM | > 128 µM | ≤ 0.127 µM | > 128 µM
12 | O=C(Nc1oc(-c2ccc(OCc3c(Cl)cccc3Cl)cc2)nc1C(=O)O)c1ccc(Cl)cc1 | > 128 µM |  |  |  | 
13 | CC1(C)S[C@@H]2[C@H](NC(=O)[C@H](N)c3ccccc3)C(=O)N2[C@H]1C(=O)O [AMPICILLIN] |  | 10.8 µM (≈ 3.77 µg/mL) | 10.8 µM (≈ 3.77 µg/mL) | 0.168 µM (≈ 0.0587 µg/mL) | 2.7 µM (≈ 0.943 µg/mL)
14 | COc1ccc(C(=O)Nc2nc(-c3ccc(OCc4c(Cl)cccc4Cl)cc3)c(C(=O)O)s2)cc1 | > 128 µM | > 128 µM | > 128 µM | ≤ 0.118 µM | > 128 µM
15 | CCOC(=O)c1ncn(-c2ccc(OCc3c(Cl)cccc3Cl)cc2)c1NC(=O)c1ccc(Cl)cc1 | > 128 µM |  |  |  | 
16 | CCOC(=O)c1nc(-c2ccc(OCc3c(Cl)cccc3Cl)cc2)oc1NC(=O)c1ccc(Cl)cc1 | > 128 µM |  |  |  | 
17 | CCOC(=O)c1sc(NC(=O)c2ccc(Cl)cc2Cl)nc1-c1ccc(OCc2c(Cl)cccc2Cl)cc1 | 25.4 µM (≈ 15.1 µg/mL) | > 128 µM | > 128 µM | > 128 µM | > 128 µM
18 | O=C(Nc1nc(-c2ccc(OCc3c(Cl)cccc3Cl)cc2)c(C(=O)O)s1)c1ccc(Cl)cc1 | > 128 µM | > 128 µM | > 128 µM | ≤ 0.117 µM | > 128 µM
19 | C=CC(=O)Nc1nc(-c2ccc(OCc3c(Cl)cccc3Cl)cc2)c(C(=O)OCC)s1 | 7.2 µM (≈ 3.44 µg/mL) | > 128 µM | > 128 µM | ≤ 0.131 µM | > 128 µM
20 | GENTAMICIN |  | 6.9 µM | 0.43 µM | 6.9 µM | 6.9 µM
